These results are taken from PubChem BioAssay AID588627 (Johns Hopkins Ion Channel Center, 2011).

About 1,400 (0.45%) of roughly 310,000 compounds were called active.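 Rule for the calls: active = calcium response B-score plate-corrected fluorescence ratio at least 3 library SD, with starting fluorescence B-score inside 5 SD; inactive = the rest.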 The entries come from a sample that favours actives as a whole.

Mas-related G-protein coupled receptor member X1 (Homo sapiens), sequence (Q96LB2 whole entry, looked up): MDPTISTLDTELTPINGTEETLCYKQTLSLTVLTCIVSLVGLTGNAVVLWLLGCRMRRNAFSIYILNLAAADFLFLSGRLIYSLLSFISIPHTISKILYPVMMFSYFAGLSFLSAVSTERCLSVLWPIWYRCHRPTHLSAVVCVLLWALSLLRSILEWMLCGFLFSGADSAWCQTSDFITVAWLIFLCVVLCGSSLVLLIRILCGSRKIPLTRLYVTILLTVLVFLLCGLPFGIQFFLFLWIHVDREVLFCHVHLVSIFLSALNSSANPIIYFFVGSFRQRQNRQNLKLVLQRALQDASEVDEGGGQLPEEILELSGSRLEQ

This test addresses Mas-related G-protein coupled receptor member X1 (Homo sapiens) (UniProt Q96LB2). Briefly: agonists of human MrgX1 receptor, primary screen, HEK293 cells, Fluo-4 calcium flux (AID 588627).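 For B-score: B-score of the peak-minus-trough calcium fluorescence change over baseline.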 To be noted: Fluo-4 calcium fluorescence, agonist mode, at 10 µM; stronger effect = higher value. The gist of the method: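 Material: MrgX1-expressing HEK293 cells; input: 15,000 cells per well; doses: test compound given as first of three sequential additions; schedule: overnight plating before 1 h dye loading; technique: Fluo-4 NW calcium-flux fluorescence, kinetic read; evaluation: baseline-normalised fluorescence change ratio, B-scored; control set: plate-wise positive and negative controls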
(Calcium assays in cells follow changes in intracellular calcium, usually with a dye or a luminescent sensor.)
Consider `O=C(CN1CCC(O)(c2ccccc2)CC1)Nc1ccc2c(c1)OCCO2`, for which the B-score entry is “inactive”. For `Cc1nnsc1C(=O)N/N=C/c1ccccc1Cl` the value was “inactive”; for `CC(=O)N/C(=C/c1ccc(Cl)cc1)C(=O)NCCc1c[nH]c2ccccc12`, “inactive”.

Turning to `CCCCN(C)CCCNC(=O)c1cc(-c2cccs2)nc2ccccc12`, the B-score entry is “inactive”. In the case of `COc1ccc(Nc2nc(-c3cccnc3)nc3ccccc23)cn1`, the B-score was 38.4 (active). On to `CC(=O)Nc1ccc(NC(=O)CS(=O)(=O)c2cn(CC(=O)N3CCCCC3)c3ccccc23)cc1`, for which the B-score entry was “inactive”.

`COc1cccc(CNC(=O)c2nnn(CC(=O)Nc3cc(C)ccc3C)c2N)c1`: the B-score result is “inactive”. Turning to `CCOCCCNC(=S)Nc1ccc2nc(N3CCN(CC)CC3)cc(C)c2c1`, the B-score entry was “inactive”. Consider `CC1CCCCC1NC(=O)CN1CCC(O)(c2ccc3c(c2)OCO3)CC1` (stereo unspecified), for which the B-score entry was “inactive”. Turning to `Nc1c(C(=O)c2cccs2)sc2nsc(SCCN3CCCCC3)c12`, the B-score is 53.3 (active). Consider `C/C(=N\Nc1cccc(C(=O)O)c1)c1ccc2c(c1)Nc1ccccc1S2`, for which the B-score result was “inactive”.

As to `O=C(CN1C(=O)C2C3C=CC(C3)C2C1=O)NCC1COc2ccccc2O1` (stereo unspecified), the B-score result is “inactive”. Consider `CCN(CC)C(=O)C(=O)Nc1cccc(Br)c1`, for which the B-score entry is “inactive”. `CCCc1nc2c(c(=O)c3ccccc3n2C)c(=O)n1C1CCCCCC1`: the B-score was 63 (active). Take `O=C(NCCCN1CCN(c2ccc(F)cc2)CC1)Nc1ccc([N+](=O)[O-])cc1`: the B-score result is “inactive”. For `CCNS(=O)(=O)c1ccc(CCC(=O)N2CCN(c3ccc(OC)cc3)CC2)cc1` the value was “inactive”; for `Cc1ccc(C(=O)C(C)OC(=O)Cc2n[nH]c(=O)c3ccccc23)cc1C` (stereo unspecified), “inactive”; for `C#CCOCCOCCOCCNc1nc(N2CCN(C(=O)CCCCCCCCCCNC(=O)[C@H](CCCCN)n3cc(C)nn3)CC2)nc(N2CCN(C(=O)CCCCCCCCCCNC(=O)[C@H](CO)n3cc(CCCSC)nn3)CC2)n1`, 29.2 (active). Turning to `Cc1ccc2nc(/C(C#N)=C\c3ccc(OC(=O)c4cccs4)cc3)[nH]c2c1`, the B-score result was “inactive”. For `CNCC(O)c1ccc(O)c(O)c1` (stereo unspecified), the B-score is 46.8 (active). As to `O=C(Nc1cccc(F)c1)c1coc(=O)c(Br)c1`, the B-score result was “inactive”. To `CC(C)(C)Nc1c(-c2cccs2)nc2ccccn12` belongs 44.8 (active); to `Cc1onc(-c2c(Cl)cccc2Cl)c1C(=O)NNC(=O)c1c(-c2c(Cl)cccc2Cl)noc1C`, “inactive”; to `COc1ccc(C)cc1N(CC(=O)N1CCCC1)S(=O)(=O)c1ccccc1`, “inactive”. `COC(=O)N/N=C/c1cn(CCCOc2ccc(C)cc2)c2ccccc12`: the B-score result is “inactive”. For `Cc1c(CN2CC[C@@H](N3CCN(c4ccccn4)CC3)[C@H](O)C2)[nH]c2ccc(F)cc12` the value was “inactive”. To `CC(=O)N1c2ccccc2N(Cc2ccc([N+](=O)[O-])cc2)C(=O)C1(C)C` belongs “inactive”; to `C/C(=C\c1ccco1)C1Nc2cccc3cccc(c23)N1`, “inactive”; to `COC(=O)c1ccccc1Oc1c(F)c(F)nc(N2CCOCC2)c1F`, “inactive”.

For the compound `CCCc1cc(=S)n2c([nH]c3ccccc32)c1C#N`, the B-score is 29.9 (active). With `CN1CCN(/N=C/c2ccc(-c3ccc([N+](=O)[O-])cc3)o2)CC1`, the B-score is 31.5 (active). As for `CN(Cc1nc2ccccc2c(=O)[nH]1)Cc1cc(=O)oc2ccc3ccccc3c12`, the B-score result is “inactive”. Take `Cc1ccccc1NC(=O)Cn1cc(C(=O)C2CC2)c2ccccc21`: the B-score entry was “inactive”. `COc1ccc(OCCCC(=O)OC(C)C(=O)Nc2ccccc2[N+](=O)[O-])cc1` (stereo unspecified): the B-score entry is “inactive”. For the compound `Cc1ccc(-c2ccc(/C=N/NC(=O)CN3CCOCC3)o2)cc1[N+](=O)[O-]`, the B-score entry was “inactive”.

On to `CCOC(=O)/C(=N\Nc1ccccc1[N+](=O)[O-])c1csc(Nc2ccccc2)n1`, for which the B-score result is “inactive”.

In the case of `COc1cc(NC(=O)C2=C(C)OCCS2)c(Cl)cc1C(=O)NCCN1CCN(C)CC1`, the B-score result was “inactive”. For `COc1ccc(NC(=O)CC2C(=O)NC3CCCCC3N2C(=O)c2ccc(F)cc2)cc1` (stereo unspecified) the value was “inactive”; for `CC1=NN(c2ccccc2)C(=O)C1C(=O)c1ccc([N+](=O)[O-])cc1` (stereo unspecified), “inactive”; for `O=C(Nc1cccc(Cl)c1)Nc1ccccc1NS(=O)(=O)c1cccs1`, “inactive”. With `CS(=O)(=O)N(CC(=O)N1CCCC1)Cc1ccccc1`, the B-score result was “inactive”. For the compound `O=C(NCC(=O)N1CCCC(C(F)(F)F)C1)c1ccccc1F` (stereo unspecified), the B-score entry is “inactive”. Turning to `Cc1cc(C)cc(OCC(=O)NC(C)c2ccccc2)c1` (stereo unspecified), the B-score entry is “inactive”. As to `CCOC(=O)CNC(=O)/C(=C\c1ccc(F)cc1)NC(=O)c1ccccc1`, the B-score entry was “inactive”.

Take `CC(C[N+](C)(C)C)OC(N)=O` (stereo unspecified): the B-score is 36.5 (active). With `CCNC(=O)CCc1nc(-c2ccc(C(C)(C)C)cc2)no1`, the B-score result was “inactive”. As for `COc1ccc(C2(O)C(=O)Nc3ccccc32)cc1` (stereo unspecified), the B-score result was “inactive”. On to `Cc1ccc(CSCC(=O)N(C)CC(=O)Nc2cccc(F)c2)cc1`, for which the B-score result was “inactive”. Regarding `CCOc1ccc(Br)cc1CSC(=N)N`, the B-score result is “inactive”. `Cc1ccsc1C1C(C#N)=C(N)OC2=C1C(=O)CC(C)(C)C2` (stereo unspecified): the B-score entry was “inactive”. As to `Cc1ccc(NS(=O)(=O)c2cccs2)cc1S(=O)(=O)N1CCCCCC1`, the B-score result is “inactive”. Consider `O=C(NCCC1CCCCN1S(=O)(=O)c1ccc(F)cc1)C(=O)NC1CC1` (stereo unspecified), for which the B-score entry is “inactive”.

With `COC1=C/C(=C/c2c(N)n3nc(CC(=O)N4CCOCC4)sc3nc2=O)C=CC1=O`, the B-score was 34.8 (active). In the case of `CCCCn1c(N)c(N(CCOC)C(=O)c2cccc(S(=O)(=O)N3CCCCC3)c2)c(=O)[nH]c1=O`, the B-score result was “inactive”. `C[n+]1ccc(/C=C/c2c[nH]c3ccccc23)cc1`: the B-score entry was “inactive”. For `CCOc1c(Nc2cccc(Cl)c2)c(=O)c1=O` the value was “inactive”; for `Cc1nc(N)nc(SCc2ccc([N+](=O)[O-])cc2)c1N`, “inactive”; for `Cc1cccc(-c2nc(Nc3ccc(O)cc3)c3ccccc3n2)c1`, “inactive”. For the compound `CCCCN(C(=O)CCNC(=O)NC12CC3CC(CC(C3)C1)C2)c1c(N)n(CCCC)c(=O)[nH]c1=O`, the B-score result is “inactive”.

With `COc1cccc(CN(C)CC(O)COC(c2ccccc2)c2ccccc2C)c1` (stereo unspecified), the B-score entry is “inactive”. For the compound `CCN(CC)S(=O)(=O)c1ccc(N2CC(C(=O)NCc3cccnc3)CC2=O)cc1` (stereo unspecified), the B-score entry was “inactive”. With `COc1cc(NC(=O)c2ccc3c(c2)OCO3)ccc1NC(=O)c1cccs1`, the B-score entry is “inactive”. For the compound `Cc1cc(C)cc(C(=O)NC(=S)Nc2ccc3[nH]c(=O)[nH]c3c2)c1`, the B-score result is “inactive”. `FC(F)(F)C1CCCN(c2nsc3ccccc23)C1` (stereo unspecified): the B-score is 30.1 (active). For the compound `COc1ccccc1CCNS(=O)(=O)c1cn(C)nc1C`, the B-score result was “inactive”. For the compound `O=C1C(=O)N(CC2COc3ccccc3O2)c2ccccc21` (stereo unspecified), the B-score is 56 (active).

On to `Cc1nc(C)c(-c2csc(NCCc3ccccc3)n2)s1`, for which the B-score was 32.5 (active).

Consider `O=C(/C=C/c1ccc(Cl)c([N+](=O)[O-])c1)c1cccnc1`, for which the B-score result is “inactive”.

Turning to `O=C(CCN1CCN(C/C=C/c2ccccc2)CC1)Nc1ccccc1Cl`, the B-score result was “inactive”.

Take `c1ccc(-n2cccc2)c(N2CCCCC2)c1`: the B-score result is “inactive”. Take `COc1cc(/C=C(\C#N)c2nc3ccccc3[nH]2)ccc1O`: the B-score was 58.8 (active).
